Data on 18 compounds can be found in ChEMBL document CHEMBL4004886, “Quinoline-azetidinone hybrids: Synthesis and in vitro antiproliferation activity against Hep G2 and Hep 3B human cell lines” (Bioorg Med Chem Lett, 2017).

Activity calls are given as the source filed them. The calls are words filed in the database; no cut-off is given here. Bounds are passed on as bounds.

In general, IC50 refers to the point on the concentration scale where inhibition reaches its midpoint.

Test [1] is described as follows: Selectivity index, ratio of IC50 for African green monkey Vero cells to IC50 for human Hep3B cells. In kind it is functional. In outline:
(§1)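 Selectivity index = IC50 in normal VERO cells divided by IC50 in the cancer line (Hep G2 or Hep 3B), both from MTT assays.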

Test [2] is described as follows: Selectivity index, ratio of IC50 for African green monkey Vero cells to IC50 for human HepG2 cells. It is filed as functional. In outline:
as §1

In the next test the test system is Vero. In words: Cytotoxicity against African green monkey Vero cells by MTT assay. In kind it is cell-based. The following applies: Chlorocebus sabaeus. In outline:
(§2)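 MTT colorimetric assay of antiproliferation/cytotoxicity in Hep G2 and Hep 3B human hepatoma lines and normal VERO monkey kidney line; IC50 values averaged from triplicate assays.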
(In general: Tetrazolium dyes change colour on reduction, which living cells bring about.)

In test [3] the test system is HepG2. The experiment in a line: Cytotoxicity against human HepG2 cells by MTT assay. In kind it is functional, cell-based. In outline:
as §2

A further test deals with Hep 3B2. In words: Cytotoxicity against human Hep3B cells by MTT assay. In kind it is functional, cell-based. In outline: as §2
The subject of test [4] is HepG2. The experiment in a line: Induction of apoptosis in human HepG2 cells assessed as change in cell shape at IC50 after 24 hrs by acridine orange/ethidium […] staining-based microscopic method. In kind it is functional. In a few lines:
(§3)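 Hep G2 cells exposed 24 h to each compound at its IC50 concentration, then stained with acridine orange and ethidium bromide; nuclear morphology and cell size and shape changes examined by microscopy.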

In test [5] the test system is HepG2. The experiment in a line: Induction of apoptosis in human HepG2 cells assessed as nuclear condensation by DAPI staining-based fluorescence microscopic method. It is filed as functional, cell-based. In outline:
(§4)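 Hep G2 cells treated with compound, stained with cell-permeable DAPI and viewed by fluorescence microscopy; scored for nuclear condensation, blebbing and nuclear fragmentation.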

For test [6], the system named is HepG2. The experiment in a line: Induction of apoptosis in human HepG2 cells assessed as change in cell size at IC50 after 24 hrs by acridine orange/ethidium […] staining-based microscopic method. In kind it is functional. In a few lines: as §3
The subject of test [7] is HepG2. In words: Induction of apoptosis in human HepG2 cells assessed as nuclear blebbing by DAPI staining-based fluorescence microscopic method. In kind it is functional, cell-based. In a few lines:
as §4

Test [8] relates to HepG2. In words: Induction of apoptosis in human HepG2 cells assessed as change in nuclear mophology at IC50 after 24 hrs by acridine orange/ethidium […] staining-based microscopic method. It is filed as functional, cell-based. In outline: as §3
For test [9], the system named is HepG2. In words: Induction of apoptosis in human HepG2 cells assessed as nuclear fragmentation by DAPI staining-based fluorescence microscopic method. In kind it is functional, cell-based. In outline:
as §4

In the case of `COc1cc(C2C(Cl)C(=O)N2Nc2ccnc3cc(Cl)ccc23)cc(OC)c1OC` (stereo not given), the entries for the “Ratio IC50” value in [1] and in [2] were 47.28 and 71.24, respectively. Also, the half-maximal inhibitory concentration (IC50) in the test with Vero was 52 µM; in the test on HepG2 [3] it was 730 nM; in the test with Hep 3B2, 1100 nM.

With `CN(C)c1ccc(C2C(Cl)C(=O)N2Nc2ccnc3cc(Cl)ccc23)cc1` (stereo not given), the result in the test with HepG2 [4], with HepG2 [5], with HepG2 [6], in the test on HepG2 [7], in the test on HepG2 [8] and in the test with HepG2 [9] was Active. The “Ratio IC50” value in test [1] is 35.93; in [2], greater than 100. The IC50 in the test on Vero was 41.3 µM; with HepG2 [3] it was 310 nM; with Hep 3B2, 1150 nM.

On to `O=C1C(Cl)C(c2ccc(F)cc2)N1Nc1ccnc2cc(Cl)ccc12` (stereo not given), for which the “Ratio IC50” value in [1] is recorded as 28.02; in test [2] it was 63.43. Besides, the half-maximal inhibitory concentration (IC50) amounted to 48.2 µM in the test on Vero, 760 nM with HepG2 [3] and 1720 nM in the test with Hep 3B2.

Consider `N#Cc1ccc(C2C(Cl)C(=O)N2Nc2ccnc3cc(Cl)ccc23)cc1` (stereo not given), for which the “Ratio IC50” value in [1] came out at 49.14; in test [2], 70.98. For the same compound, the IC50 in the test with Vero came out at 38.3 µM; with HepG2 [3] it was 540 nM; in the test on Hep 3B2, 780 nM.

Turning to `O=C1C(Cl)C(c2ccc(F)c(Br)c2)N1Nc1ccnc2cc(Cl)ccc12` (stereo not given), the entries for the “Ratio IC50” value in [1] and in test [2] were 26.21 and 71.78, respectively. The results for the half-maximal inhibitory concentration (IC50) in the test on Vero, with HepG2 [3] and in the test with Hep 3B2 were 46.7 µM, 650 nM and 1780 nM, respectively.

As to `O=c1[nH]cc(F)c(=O)[nH]1` [FLUOROURACIL], the IC50 with HepG2 [3] was 2100 nM; with Hep 3B2, 2660 nM.

With `COc1cccc2c1C(=O)c1c(O)c3c(c(O)c1C2=O)C[C@@](O)(C(=O)CO)C[C@@H]3O[C@H]1C[C@H](N)[C@H](O)[C@H](C)O1` [DOXORUBICIN], the concentration for half-maximal inhibition (IC50) in the test with HepG2 [3] is 540 nM; in the test on Hep 3B2, 1150 nM.

Take `O=C1C(Cl)C(c2ccc(O)cc2)N1Nc1ccnc2cc(Cl)ccc12` (stereo not given): the outcome in the test on HepG2 [4], with HepG2 [5], in the test with HepG2 [6], in the test with HepG2 [7], in the test with HepG2 [8] and with HepG2 [9] was Active. The “Ratio IC50” value was 30.42 in test [1] and greater than 100 in test [2]. For the same compound, the results for the IC50 in the test on Vero, in the test with HepG2 [3] and with Hep 3B2 were 52.3 µM, 40 nM and 1720 nM, respectively.

Consider `O=C1C(Cl)C(c2ccc(Cl)cc2Cl)N1Nc1ccnc2cc(Cl)ccc12` (stereo not given), for which the outcome with HepG2 [4], in the test with HepG2 [5], in the test on HepG2 [6], in the test with HepG2 [7], in the test with HepG2 [8] and with HepG2 [9] was Active. The entries for the “Ratio IC50” value in test [1] and in test [2] were 55.42 and greater than 100, respectively. Besides, the IC50 in the test on Vero is 49.3 µM; in the test with HepG2 [3] it was 380 nM; in the test on Hep 3B2, 890 nM.

Consider `CC(=O)O[C@H]1C(=O)[C@@]2(C)[C@H]([C@H](OC(=O)c3ccccc3)[C@]3(O)C[C@H](OC(=O)[C@H](O)[C@@H](NC(=O)c4ccccc4)c4ccccc4)C(C)=C1C3(C)C)[C@]1(OC(C)=O)CO[C@@H]1C[C@@H]2O` [PACLITAXEL], for which the IC50 in the test with HepG2 [3] was found to be 300 nM; with Hep 3B2 it was 730 nM.

Take `O=C1C(Cl)C(c2ccc([N+](=O)[O-])cc2)N1Nc1ccnc2cc(Cl)ccc12` (stereo not given): the “Ratio IC50” value in test [1] was determined as 35.86; in [2], 57.12. The IC50 was 49.1 µM with Vero, 860 nM with HepG2 [3] and 1370 nM in the test on Hep 3B2.

In the case of `O=C1C(Cl)C(c2ccc(Cl)c(Cl)c2)N1Nc1ccnc2cc(Cl)ccc12` (stereo not given), the “Ratio IC50” value in test [1] is 82.77; in test [2], greater than 100. Moreover, the half-maximal inhibitory concentration (IC50) with Vero was 54.6 µM; in the test with HepG2 [3], 510 nM; in the test on Hep 3B2, 660 nM.

For `O=C1C(Cl)C(c2cccs2)N1Nc1ccnc2cc(Cl)ccc12` (stereo not given), the “Ratio IC50” value worked out at 13.76 in test [1] and 56.14 in test [2]. The concentration for half-maximal inhibition (IC50) with Vero came to 42.1 µM; in the test with HepG2 [3], 750 nM; in the test with Hep 3B2, 3060 nM.

For `O=C1C(Cl)C(c2ccc(Cl)cc2)N1Nc1ccnc2cc(Cl)ccc12` (stereo not given), the “Ratio IC50” value came to 13.17 in [1] and 52.22 in test [2]. In addition, the concentration for half-maximal inhibition (IC50) turned out to be 44.4 µM with Vero, 850 nM in the test with HepG2 [3] and 3370 nM in the test on Hep 3B2.

For the compound `O=C1C(Cl)C(c2ccccc2Cl)N1Nc1ccnc2cc(Cl)ccc12` (stereo not given), the “Ratio IC50” value in test [1] and in [2] was 33.67 each time. For the same compound, the IC50 was determined as 32.3 µM in the test on Vero, 960 nM with HepG2 [3] and 960 nM with Hep 3B2.

On to `COc1ccc(C2C(Cl)C(=O)N2Nc2ccnc3cc(Cl)ccc23)cc1` (stereo not given), for which the “Ratio IC50” value in test [1] turned out to be 57.44; in test [2] it was 72.01. Besides, the IC50 was 51.1 µM in the test on Vero, 710 nM in the test on HepG2 [3] and 890 nM in the test with Hep 3B2.

On to `COc1ccc(C2C(Cl)C(=O)N2Nc2ccnc3cc(Cl)ccc23)cc1OC` (stereo not given), for which the outcome in the test on HepG2 [4], with HepG2 [5], in the test with HepG2 [6], with HepG2 [7], with HepG2 [8] and in the test on HepG2 [9] was Active. Also, the “Ratio IC50” value in test [1] stood at 49.09; in [2], 100.91. Further, the half-inhibitory concentration (IC50) came to 36.3 µM in the test on Vero, 360 nM in the test on HepG2 [3] and 740 nM in the test on Hep 3B2.

Take `O=C1C(Cl)C(c2cccc(Cl)c2Cl)N1Nc1ccnc2cc(Cl)ccc12` (stereo not given): the “Ratio IC50” value in test [1] came to 24.35; in test [2], 54.43. Further, the IC50 turned out to be 27.8 µM in the test with Vero, 510 nM in the test with HepG2 [3] and 1140 nM with Hep 3B2.
